Values after ≈ are worked out from the molar mass of the structure shown.
Key:
[1] = tested on: Herpes simplex virus-1 (KOS); test: microbe, parasite or virus in culture; assay type: cell-based; conditions: for EC50: Human alphaherpesvirus 1, read-out: EC50 Herpes simplex virus-1 (KOS)
mock-infected MT-4 cells = test: Cytotoxicity for mock-infected MT-4 cells; assay type: cell-based; conditions: MTT, printed in both strain rows
How it was run: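 Mock-infected MT-4 cells were grown in RPMI 1640 with 10% heat-inactivated FCS, 2 mM glutamine, 0.1% sodium bicarbonate and 20 µg/ml gentamicin. Cells (6×10^5 cells/ml) were exposed to test compound, and viability was measured by MTT to derive the 50% cytotoxic concentration. A reference drug was tested the same way.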

HEL cultures = conditions: microscopically detectable alteration of normal cell morphology
HIV-2(ROD) = test: Inhibition of HIV-2 induced cytopathic effect in MT-4 cells; assay type: cell-based; conditions: for EC50: MT4, 120 h, read-out: IC50a (50% effective concentration, 50% protection of MT-4 cells against the cytopathic effect of HIV)
How it was run: (§1)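 MT-4 cells were kept in RPMI 1640 with 10% heat-inactivated FCS, 2 mM glutamine, 0.1% sodium bicarbonate and 20 µg/ml gentamicin. Virus stocks (HIV-1 IIIB/LAI, HIV-2 ROD) were grown and titred in MT-4 cells and stored at -70°. 100-300 CCID50 were added to cells at 6×10^5 cells/ml with test compound, then incubated 5 d at 37°. Protection from cytopathic effect was read as viable cells by MTT. A reference drug was run alike.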

[2] = tested on: Herpes simplex virus-2 (G); test: microbe, parasite or virus in culture; assay type: cell-based; conditions: Human alphaherpesvirus 2, read-out: EC50 Herpes simplex virus-2 (G)
Vaccinia virus = test: microbe, parasite or virus in culture; assay type: cell-based; conditions: for EC50: Orthopoxvirus vaccinia, read-out: EC50 Vaccinia virus
[3] = tested on: Herpes simplex virus-1 TK- KOS ACVr; test: microbe, parasite or virus in culture; assay type: cell-based; conditions: Human alphaherpesvirus 1, read-out: EC50 Herpes simplex virus-1 TK- KOS ACVr
HIV-1(IIIB) = test: Inhibition of HIV-1 induced cytopathic effect in MT-4 cells; assay type: cell-based, Human immunodeficiency virus-1; conditions: strain IIIB, 5 d, MTT
How it was run: as §1

Structure (SMILES) | EC50 Herpes simplex virus-1 (KOS) ([1]; HEL cultures, reduces virus-induced cytopathogenicity by 50 %) | EC50 [1] [µg/mL] | IC50b (50% cytotoxic concentration, reduces viability of mock-infected MT-4 cells by 50%) (mock-infected MT-4 cells) [µg/mL] | Minimum cytotoxic concentration (HEL cultures) [µg/mL] | EC50 (HIV-2(ROD)) [µg/mL] | EC50 [2] [µg/mL] | EC50 Vaccinia virus (Vaccinia virus) | EC50 (Vaccinia virus) [µg/mL] | EC50 [3] [µg/mL] | IC50a (50% effective concentration, 50% protection of MT-4 cells against the cytopathic effect of HIV) (HIV-1(IIIB)) [µg/mL] | IC50a (50% effective concentration, 50% protection of MT-4 cells against the cytopathic effect of HIV) (HIV-2(ROD); strain ROD, MT-4 cells, 5 d, MTT) [µg/mL]
O=C(O)c1cc(Br)ccc1-n1c(-c2ccccc2)nc2ccc(Br)cc2c1=O [MBR2, 5-Bromo-2-(6-bromo-4-oxo-2-phenyl-4H-quinazolin-3-yl)-benzoic acid] | distinct antiviral activity | 12 (≈ 24 µM) | 60.40 | 100 | > 60.4 | 12 (≈ 24 µM) | distinct antiviral activity | 12 (≈ 24 µM) | – | – | –
O=c1[nH]c(=O)n([C@H]2C[C@H](O)[C@@H](CO)O2)cc1/C=C/Br [Brivudin, reference compound] | – | 0.04 (≈ 0.12 µM) | – | – | – | 22 (≈ 66 µM) | – | 6 (≈ 18 µM) | 10 (≈ 30 µM) | – | –
O=C(O)c1ccccc1-n1c(-c2ccccc2)nc2ccc(Br)cc2c1=O [MBR1, 2-(6-Bromo-4-oxo-2-phenyl-4H-quinazolin-3-yl)-benzoic acid] | – | > 20 | >125 | 100 | > 125 | > 20 | – | > 20 | > 20 | – | –
O=C(O)c1cc(Br)cc(Br)c1-n1c(-c2ccccc2)nc2ccccc2c1=O [AA3, 3,5-dibromo-2-(4-oxo-2-phenyl-4H-quinazolin-3-yl)-benzoic acid] | – | 50 (≈ 100 µM) | >125 | >100 | > 125 | 100 (≈ 200 µM) | – | 100 (≈ 200 µM) | 100 (≈ 200 µM) | – | –
O=C(O)c1ccccc1-n1c(-c2ccccc2)nc2ccccc2c1=O [AA1, 2-(4-oxo-2-phenyl-4H-quinazolin-3-yl)-benzoic acid] | – | 100 (≈ 292 µM) | >125 | >100 | > 125 | 58 (≈ 169 µM) | – | > 100 | – | – | –
Cc1cn([C@H]2C[C@H](N=[N+]=[N-])[C@@H](CO)O2)c(=O)[nH]c1=O [AZT, reference compound] | – | – | 65.90 | – | – | – | – | – | – | 0.0012 | 0.00062
O=C(O)c1cc(Br)ccc1-n1c(-c2ccccc2)nc2c(Br)cc(Br)cc2c1=O [DBR2, 5-Bromo-2-(6,8-dibromo-4-oxo-2-phenyl-4H-quinazolin-3-yl)-benzoic acid] | – | > 20 | 64.18 | 100 | > 64.2 | > 20 | – | > 20 | > 20 | – | –
O=C(O)c1cc(Br)ccc1-n1c(-c2ccccc2)nc2ccccc2c1=O [AA2, 5-Bromo-2-(4-oxo-2-phenyl-4H-quinazolin-3-yl)-benzoic acid] | – | 50 (≈ 119 µM) | 88.20 | >100 | > 88.2 | 58 (≈ 138 µM) | – | 100 (≈ 237 µM) | 58 (≈ 138 µM) | – | –
O=C(O)c1cc(Br)cc(Br)c1-n1c(-c2ccccc2)nc2c(Br)cc(Br)cc2c1=O [DBR3, 3,5-Dibromo-2-(6,8-dibromo-4-oxo-2-phenyl-4H-quinazolin-3-yl)-benzoic acid] | – | > 100 | >125 | >100 | > 125 | > 100 | – | > 100 | > 100 | – | –
Nc1ccn(C[C@@H](CO)OCP(=O)(O)O)c(=O)n1 [Cidofovir, reference compound] | – | 0.8 (≈ 2.87 µM) | – | – | – | 0.8 (≈ 2.87 µM) | – | 10 (≈ 35.8 µM) | 1 (≈ 3.58 µM) | – | –
O=C(O)c1ccccc1-n1c(-c2ccccc2)nc2c(Br)cc(Br)cc2c1=O [DBR1, 2-(6,8-Dibromo-4-oxo-2-phenyl-4H-quinazolin-3-yl)-benzoic acid] | – | 58 (≈ 116 µM) | 83.15 | >100 | > 83.2 | 50 (≈ 100 µM) | – | 100 (≈ 200 µM) | 100 (≈ 200 µM) | – | –
NC(=O)c1ncn([C@@H]2O[C@H](CO)[C@@H](O)[C@H]2O)n1 [Ribavirin, reference compound] | – | > 250 | – | – | – | > 250 | – | > 250 | > 250 | – | –
